Values after ≈ are worked out from the molar mass of the structure shown. Active and inactive are the calls of the source.
Columns and labels:
[1] = system: Mycobacterium tuberculosis; experiment: Bactericidal activity in Mycobacterium tuberculosis H37Rv on day 7; format: functional
Summary of the method: (§1)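 H37Rv broth cultures were incubated with a range of drug concentrations. Viable CFU were counted by plating on Middlebrook 7H11 agar after 1, 7 and 14 days. Bactericidal effect is calculated against the initial inoculum before drug addition, as the mean of triplicates.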

[2] = system: Mycobacterium tuberculosis; experiment: Antimicrobial activity against Mycobacterium tuberculosis H37Rv in 7H9 broth; format: functional
Summary of the method: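 Broth microdilution against H37Rv over 256 to 0.01 mg/liter. MIC is the lowest concentration with no visible turbidity.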

[3] = system: Mycobacterium tuberculosis; experiment: Bactericidal activity in Mycobacterium tuberculosis H37Rv on day 1; format: functional, organism-based; summary of the method: as §1
[4] = AUC(0-infinity) in BALB/c mouse at 37.5 to 2400 mg/kg, po; format: ADME, organism-based; parameters: dose 37.5-2400 mg/kg, route oral; conditions: plasma
Summary of the method: (§2)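 Uninfected mice received single ascending oral gavage doses as suspensions in 0.25% (wt/vol) carboxymethylcellulose at 10 ml/kg. Plasma was taken by retro-orbital puncture from 0.08 to 50 h after dosing, with 3 animals per time point. Drug was measured by HPLC-UV or LCMS, and parameters were derived by noncompartmental analysis.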

[5] = system: Mycobacterium tuberculosis; experiment: Antimicrobial activity against Mycobacterium tuberculosis […] on day 7; format: functional; summary of the method: as §1
[6] = system: Mycobacterium tuberculosis; experiment: Antimicrobial activity against Mycobacterium tuberculosis H37Rv infected in mouse J774A.1 macrophages; format: functional
Summary of the method: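 J774A.1 macrophages were infected with H37Rv (MOI 1:8, macrophage:bacilli) and exposed to drug at 32 to 0.5 mg/liter for 3 days. Intracellular MIC is the minimal concentration giving a static effect after 3 days. Efficacy is the log10 CFU/ml reduction over the assay period.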

[7] = system: Mycobacterium tuberculosis; experiment: Bactericidal activity in Mycobacterium tuberculosis H37Rv on day 14; format: functional, organism-based; summary of the method: as §1
[8] = Cmax in BALB/c mouse at 37.5 to 2400 mg/kg, po; format: ADME, organism-based; parameters: dose 37.5-2400 mg/kg, route oral; conditions: in vivo; summary of the method: as §2
[9] = Ratio of fraction Cmax in Mycobacterium tuberculosis infected BALB/c mouse to MIC in Mycobacterium tuberculosis infected BALB/c mouse model at 225 to 115000 mg/kg, po; format: ADME, organism-based; parameters: dose 225-115000 mg/kg, route oral; conditions: in vivo
Summary of the method: (§3)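 Free Cmax and free AUC were derived from single-dose mouse plasma PK after conversion to unbound concentrations using each agent's binding equation, then divided by the broth MIC. Values for the fractionation regimens were estimated from the dose relationship.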

Mus musculus [10] = experiment: Drug level in Mycobacterium tuberculosis infected BALB/c mouse model at 225 to 115000 mg/kg, po; format: ADME, organism-based; parameters: dose 225-115000 mg/kg, route oral; conditions: in vivo
[11] = system: Mycobacterium tuberculosis; experiment: Reduction of Mycobacterium tuberculosis H37Rv in orally dosed BALB/c mouse lung; format: functional
Summary of the method: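 BALB/c mice were infected by low-dose aerosol with H37Rv. Oral dosing started 4 weeks later and ran for 4 weeks (3 weeks for one agent), using fractionated regimens with 3 mice per regimen and saline controls. Lungs were homogenized 24 h after the end of treatment and plated on 7H11 agar with 10% ADC at 37°C in 5% CO2 for 3 weeks. The read-out is log10 CFU/lung.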

[12] = Toxicity in Mycobacterium tuberculosis infected BALB/c mouse model at 225 to 115000 mg/kg, po; format: organism-based; parameters: dose 225-115000 mg/kg, route oral; conditions: in vivo
[13] = Ratio of fraction AUC in Mycobacterium tuberculosis infected BALB/c mouse to MIC in Mycobacterium tuberculosis infected BALB/c mouse model at 225 to 115000 mg/kg, po; format: ADME, organism-based; parameters: dose 225-115000 mg/kg, route oral; conditions: in vivo; summary of the method: as §3
[14] = Half life in BALB/c mouse at 37.5 to 2400 mg/kg, po; format: ADME, organism-based; parameters: dose 37.5-2400 mg/kg, route oral; conditions: in vivo
Mus musculus [15] = experiment: Drug level in Mycobacterium tuberculosis infected BALB/c mouse model at 31 to 50000 mg/kg, po; format: ADME, organism-based; parameters: dose 31-50000 mg/kg, route oral; conditions: in vivo
[16] = Fraction unbound ligand in mouse plasma at 0.01 to 50 mg/litre; format: ADME, cell-free
Summary of the method: (§4)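 Mouse plasma protein binding was measured by equilibrium dialysis across cellulose acetate membranes (12,000 to 14,000 MW cutoff). Drug was quantified by HPLC-UV or LCMS. Each concentration was run in duplicate and the mean reported.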

[17] = AUC(0-infinity) in BALB/c mouse at 5 to 1000 mg/kg, po; format: ADME, organism-based; parameters: dose 5-1000 mg/kg, route oral; conditions: plasma; summary of the method: as §2
[18] = Half life in BALB/c mouse at 5 to 1000 mg/kg, po; format: ADME, organism-based; parameters: dose 5-1000 mg/kg, route oral; conditions: in vivo; summary of the method: as §2
[19] = system: Mycobacterium tuberculosis; experiment: Ratio of fraction Cmax in Mycobacterium tuberculosis infected BALB/c mouse to MIC in Mycobacterium tuberculosis infected BALB/c mouse model at 31 to 50000 mg/kg, po; format: functional; conditions: dose mg/kg 31-50000
Summary of the method: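 Unbound peak plasma level was divided by broth MIC. […] It was converted to free drug by a Boltzman fit of equilibrium-dialysis mouse plasma binding. Values for the fractionated regimens given to aerosol-infected mice were estimated from the dose–fCmax/MIC relationship.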

[20] = Ratio of fraction AUC in Mycobacterium tuberculosis infected BALB/c mouse to MIC in Mycobacterium tuberculosis infected BALB/c mouse model at 31 to 50000 mg/kg, po; format: functional; conditions: dose mg/kg 31-50000
Summary of the method: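 Estimated from oral single-ascending-dose PK in uninfected BALB/c mice (gavage, 0.25% CMC suspension; plasma sampled 0.08–50 h, 3 mice/time point; HPLC-UV/LCMS). Total AUC0-∞ was made unbound using a protein-binding fit from mouse-plasma equilibrium dialysis, then divided by broth MIC over 576 h/24 h (SPX: 432 h/24 h). Values were interpolated from dose relationships for dose-fractionation regimens in aerosol-infected mice.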

[21] = Cmax in BALB/c mouse at 5 to 1000 mg/kg, po; format: ADME, organism-based; parameters: dose 5-1000 mg/kg, route oral; conditions: in vivo; summary of the method: as §2
[22] = AUC(0-infinity) in BALB/c mouse at 6 to 400 mg/kg, po; format: ADME, organism-based; parameters: dose 6-400 mg/kg, route oral; conditions: plasma; summary of the method: as §2
Plasma = experiment: Fraction unbound ligand in mouse plasma at 0.01 to 10 mg/litre; format: ADME, cell-free; summary of the method: as §4
Mus musculus [23] = experiment: Drug level in Mycobacterium tuberculosis infected BALB/c mouse model at 38 to 19000 mg/kg, po; format: ADME, organism-based; parameters: dose 38-19000 mg/kg, route oral; conditions: in vivo
[24] = Cmax in BALB/c mouse at 6 to 400 mg/kg, po; format: ADME, organism-based; parameters: dose 6-400 mg/kg, route oral; conditions: in vivo; summary of the method: as §2

## O=C(O)c1cn(C2CC2)c2cc(N3CCNCC3)c(F)cc2c1=O [CIPROFLOXACIN]
[1]
  log10CFU/ml: 3.2
[2]
  MIC: 0.5 µg/mL (≈ 1.51 µM)
[3]
  Activity: Active
[4]
  AUC(0-inf): 29000 ng·h/mL
[5]
  log10CFU/ml: 3
[6]
  MIC: 4 µg/mL (≈ 12.1 µM)
[7]
  Activity: Active
[8]
  Cmax: 1200 ng/mL

## CC1COc2c(N3CCN(C)CC3)c(F)cc3c(=O)c(C(=O)O)cn1c23 (configuration not stated) [OFLOXACIN]
[9]
  Ratio: 1
[1]
  Activity: Active
Mus musculus [10]
  T>MIC: 0%
[2]
  MIC: 0.5 µg/mL (≈ 1.38 µM)
[11]
  Log10 cfu: 1.5
[12]
  LD50: 3000 mg/kg
[3]
  Activity: Active
[4]
  AUC(0-inf): 29000 ng·h/mL
[5]
  log10CFU/ml: 3
[6]
  MIC: 2 µg/mL (≈ 5.53 µM)
[13]
  RatioAUC/MIC: 2
[14]
  half-life: 4.93 h
[7]
  Activity: Active
[8]
  Cmax: 1700 ng/mL

## C[C@@H]1CN(c2c(F)c(N)c3c(=O)c(C(=O)O)cn(C4CC4)c3c2F)C[C@H](C)N1 [SPARFLOXACIN]
Mus musculus [15]
  T>MIC: 10%
[1]
  Activity: Active
[16]
  fraction unbound: 0.26
[2]
  MIC: 0.1 µg/mL (≈ 0.255 µM)
[11]
  Log10 cfu: 1.4
[17]
  AUC(0-inf): 43000 ng·h/mL
[18]
  half-life: 9.8 h
[3]
  Activity: Active
[19]
  Ratio: 4
[20]
  RatioAUC/MIC: 3
[21]
  Cmax: 750 ng/mL
[5]
  log10CFU/ml: 3
[6]
  MIC: 2 µg/mL (≈ 5.1 µM)
[7]
  Activity: Active

## COc1c(N2C[C@@H]3CCCN[C@@H]3C2)c(F)cc2c(=O)c(C(=O)O)cn(C3CC3)c12 [MOXIFLOXACIN]
[22]
  AUC(0-inf): 25000 ng·h/mL
[1]
  Activity: Active
Plasma
  Fu: 0.077
[2]
  MIC: 0.5 µg/mL (≈ 1.25 µM)
[11]
  Log10 cfu: 3.2
[3]
  Activity: Active
[5]
  log10CFU/ml: 3
[6]
  MIC: 1 µg/mL (≈ 2.49 µM)
[7]
  Activity: Active
Mus musculus [23]
  T>MIC: 0%
[24]
  Cmax: 380 ng/mL

Reference: ChEMBL document CHEMBL1142211 (Antimicrob Agents Chemother, 2007)
